Measured values as given in paper PMC3431965 (The Journal of organic chemistry, 2012).
Residue numbers refer to the chain shown, from its start. Like-named read-outs stand apart in the source and are kept apart here.

Tests used:
β-glucosidase (almond) = test: Glycosidase inhibition assay, β-glucosidase; format: biochemical; conditions: substrate at Km; for β-Glc % Ra (% remaining activity at 100 µM): 100 µM compound; for IC50: read-out: β-Glc IC50
Summary of the method: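 Enzyme is added last; incubation is 4–5 min at room temperature, then 0.2 M sodium borate (pH 9.8) quenches. Absorbance at 405 nm gives % remaining activity at 100 µM compound. IC50 comes from non-linear fitting of relative activity versus concentration to a Hill-slope equation.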

[1] = system: β-mannosidase (Roman snail); test: Glycosidase inhibition assay, β-mannosidase; format: biochemical; conditions: 100 µM compound; substrate at Km
Summary of the method: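 Test compound is at 100 µM. Enzyme addition starts the reaction, which runs 4–5 min at room temperature before quenching with 0.2 M sodium borate (pH 9.8). Absorbance is read at 405 nm and given as % remaining activity.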

[2] = biological target: α-galactosidase (green coffee beans) (Coffea arabica, UniProt Q42656); test: biochemical; conditions: for α-Gal % Ra (% remaining activity at 100 µM): 100 µM compound, substrate at Km
Chain of α-galactosidase (green coffee beans) (Q42656 16-378): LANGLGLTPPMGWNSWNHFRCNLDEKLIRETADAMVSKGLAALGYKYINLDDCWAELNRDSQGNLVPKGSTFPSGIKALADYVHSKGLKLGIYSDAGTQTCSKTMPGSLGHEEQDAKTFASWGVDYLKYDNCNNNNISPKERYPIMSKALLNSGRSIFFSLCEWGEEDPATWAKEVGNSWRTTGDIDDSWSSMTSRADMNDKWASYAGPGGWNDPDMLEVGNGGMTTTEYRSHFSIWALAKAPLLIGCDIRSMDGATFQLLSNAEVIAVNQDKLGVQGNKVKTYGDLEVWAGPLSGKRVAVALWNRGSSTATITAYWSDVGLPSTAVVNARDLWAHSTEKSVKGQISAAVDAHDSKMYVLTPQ

[3] = biological target: β-galactosidase (Escherichia coli) (Escherichia coli, UniProt P00722); test: biochemical; conditions: for remaining activity at 100 µM: read-out: β-Gal % Ra (% remaining activity at 100 µM); for β-Gal % Ra (% remaining activity at 100 µM): 100 µM compound
Chain of β-galactosidase (Escherichia coli) (P00722 2-1024): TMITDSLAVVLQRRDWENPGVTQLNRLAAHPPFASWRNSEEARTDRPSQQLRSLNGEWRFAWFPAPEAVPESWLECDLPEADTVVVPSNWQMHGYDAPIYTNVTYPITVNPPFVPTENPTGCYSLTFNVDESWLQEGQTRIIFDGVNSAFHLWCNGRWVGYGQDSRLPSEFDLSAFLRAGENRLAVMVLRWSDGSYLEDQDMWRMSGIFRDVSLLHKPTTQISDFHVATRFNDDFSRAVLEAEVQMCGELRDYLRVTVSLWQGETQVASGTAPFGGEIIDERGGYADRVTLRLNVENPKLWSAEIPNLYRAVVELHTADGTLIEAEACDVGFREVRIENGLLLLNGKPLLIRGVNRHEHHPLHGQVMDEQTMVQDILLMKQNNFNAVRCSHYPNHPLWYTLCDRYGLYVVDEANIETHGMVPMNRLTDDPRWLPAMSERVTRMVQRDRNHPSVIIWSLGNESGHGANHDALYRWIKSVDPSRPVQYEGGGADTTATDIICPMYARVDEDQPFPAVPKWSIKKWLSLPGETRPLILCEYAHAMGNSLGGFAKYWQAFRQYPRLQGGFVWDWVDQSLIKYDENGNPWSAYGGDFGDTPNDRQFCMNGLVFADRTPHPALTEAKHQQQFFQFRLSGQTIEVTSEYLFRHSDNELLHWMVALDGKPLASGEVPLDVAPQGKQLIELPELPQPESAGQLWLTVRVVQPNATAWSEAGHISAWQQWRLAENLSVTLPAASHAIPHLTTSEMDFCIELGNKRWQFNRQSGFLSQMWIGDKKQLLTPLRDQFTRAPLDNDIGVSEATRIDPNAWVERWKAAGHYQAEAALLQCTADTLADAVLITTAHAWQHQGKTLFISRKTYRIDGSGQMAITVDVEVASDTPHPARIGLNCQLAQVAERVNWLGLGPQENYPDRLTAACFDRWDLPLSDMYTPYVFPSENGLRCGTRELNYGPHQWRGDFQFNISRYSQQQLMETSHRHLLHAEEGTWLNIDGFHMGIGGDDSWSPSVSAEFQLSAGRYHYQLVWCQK

[4] = biological target: T1, ceramide-specific glucosyltransferase (Rattus norvegicus, UniProt Q9R0E0); test: Ceramide-specific glucosyltransferase assay, rat testicular microsomes; format: biochemical, Long Evans (LE) rat; conditions: rat testicular microsomes, n.i. = no inhibition at 1000 µM concentration; for IC50: read-out: ceramide-specific glucosyltransferase IC50 (LE rat)
T1 sequence (Q9R0E0 1-394): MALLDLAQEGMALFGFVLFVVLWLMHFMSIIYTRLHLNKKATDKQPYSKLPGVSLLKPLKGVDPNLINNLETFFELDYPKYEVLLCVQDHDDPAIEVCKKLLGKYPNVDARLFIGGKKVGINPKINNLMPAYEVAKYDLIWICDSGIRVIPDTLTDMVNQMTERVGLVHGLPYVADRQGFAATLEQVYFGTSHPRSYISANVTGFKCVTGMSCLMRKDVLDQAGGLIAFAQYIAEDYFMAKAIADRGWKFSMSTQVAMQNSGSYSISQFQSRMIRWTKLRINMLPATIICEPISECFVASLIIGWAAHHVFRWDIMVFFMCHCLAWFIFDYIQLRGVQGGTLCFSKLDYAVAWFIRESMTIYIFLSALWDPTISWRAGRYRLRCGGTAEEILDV

[5] = system: α-glucosidase (Saccharomyces cerevisiae); test: Glycosidase inhibition assay, α-glucosidase; format: biochemical; conditions: substrate at Km; for α-Glc % Ra (% remaining activity at 100 µM): 100 µM compound
[6] = biological target: T2, ceramide-specific glucosyltransferase (Mus musculus, UniProt O88693); test: Ceramide-specific glucosyltransferase assay, mouse testicular microsomes; format: biochemical, C57BL/6 mouse; conditions: mouse testicular microsomes, n.i. = no inhibition at 1000 µM concentration; for IC50: read-out: ceramide-specific glucosyltransferase IC50 (C57BL/6, mouse)
T2 sequence (O88693 1-394): T1 sequence (Q9R0E0 1-394) with E96D, R164K, K249R, A377T

[7] = biological target: T3, α-mannosidase (jack bean) (Canavalia ensiformis, UniProt C0HJB3); test: Glycosidase inhibition assay, α-mannosidase; format: biochemical; conditions: for α-Man % Ra (% remaining activity at 100 µM): 100 µM compound, substrate at Km
T3 sequence (C0HJB3 1-562 limits assumed): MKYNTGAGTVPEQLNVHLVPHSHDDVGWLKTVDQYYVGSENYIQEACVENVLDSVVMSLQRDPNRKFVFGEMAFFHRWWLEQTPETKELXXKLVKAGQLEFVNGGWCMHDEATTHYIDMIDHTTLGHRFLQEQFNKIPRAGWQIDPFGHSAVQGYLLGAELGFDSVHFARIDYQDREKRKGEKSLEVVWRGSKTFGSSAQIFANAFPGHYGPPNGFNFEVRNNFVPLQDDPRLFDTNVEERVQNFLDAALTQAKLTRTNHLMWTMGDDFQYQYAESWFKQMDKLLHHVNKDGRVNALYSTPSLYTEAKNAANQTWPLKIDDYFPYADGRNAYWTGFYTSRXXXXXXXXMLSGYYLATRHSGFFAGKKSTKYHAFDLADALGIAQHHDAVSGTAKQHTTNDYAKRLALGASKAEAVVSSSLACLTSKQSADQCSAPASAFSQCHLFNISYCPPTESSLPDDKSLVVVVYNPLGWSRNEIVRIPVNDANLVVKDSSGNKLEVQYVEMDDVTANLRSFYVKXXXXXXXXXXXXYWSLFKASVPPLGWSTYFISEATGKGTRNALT
T3 sequence (C0HJB3 563-981 partner limits assumed): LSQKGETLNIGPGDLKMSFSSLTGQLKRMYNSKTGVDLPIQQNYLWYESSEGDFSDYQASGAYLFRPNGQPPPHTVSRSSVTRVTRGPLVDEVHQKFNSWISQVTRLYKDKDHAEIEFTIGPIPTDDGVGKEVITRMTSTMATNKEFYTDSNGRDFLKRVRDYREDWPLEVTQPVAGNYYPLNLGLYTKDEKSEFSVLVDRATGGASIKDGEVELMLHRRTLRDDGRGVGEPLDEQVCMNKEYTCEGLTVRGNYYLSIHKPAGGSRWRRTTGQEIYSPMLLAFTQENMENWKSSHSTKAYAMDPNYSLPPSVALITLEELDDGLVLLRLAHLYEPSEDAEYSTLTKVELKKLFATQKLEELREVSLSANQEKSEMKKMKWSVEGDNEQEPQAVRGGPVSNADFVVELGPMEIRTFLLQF
Summary of the method: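 Enzyme starts the reaction with test compound at 100 µM. After 4–5 min at room temperature, 0.2 M sodium borate (pH 9.8) quenches it. Absorbance is read at 405 nm and reported as % remaining activity.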

Row | SMILES | β-Glc % Ra (% remaining activity at 100 µM) (β-glucosidase (almond)) [%] | β-Man % Ra (% remaining activity at 100 µM) [1] [%] | α-Glc % Ra (% remaining activity at 100 µM) [5] [%] | α-Gal % Ra (% remaining activity at 100 µM) [2] [%] | β-Gal % Ra (% remaining activity at 100 µM) ([3]; substrate at Km) [%] | IC50 [4] [µM] | α-Man % Ra (% remaining activity at 100 µM) [7] [%] | further results
1 | CCCCN1C/C=C\[C@@H](O)[C@H](O)[C@@H](O)C1 [Compound 3, (3S,4S,5R,Z)-1-Butyl-1,2,3,4,5,8-hexahydroazocine-3,4,5-triol] | 52 | 99 | 81 | – | – | – | – | IC50 (β-glucosidase (almond)): 105 µM; remaining activity at 100 µM ([2]; read-out: α-Gal % Ra (% remaining activity at 100 µM)): 100%; remaining activity at 100 µM [3]: 94%; ceramide-specific glucosyltransferase IC50 (LE rat) [4]: n.i.; ceramide-specific glucosyltransferase IC50 (C57BL/6, mouse) [6]: n.i.; remaining activity at 100 µM ([7]; read-out: α-Man % Ra (% remaining activity at 100 µM)): 100%
2 | CCCCCCCCCN1[C@H](CO)[C@@H](O)[C@@H]1CO [Compound 25, ((2R,3s,4S)-3-Hydroxy-1-nonylazetidine-2,4-diyl)dimethanol] | 26 | 76 | – | 66 | 107 | 91 | 92 | IC50 (β-glucosidase (almond)): 20 µM; IC50 ([5]; read-out: α-Glc IC50): 0.6 µM; IC50 [6]: 44 µM
3 | CCCCCCCCCN1C[C@@H](O)[C@@H](O)[C@@H](O)[C@H](O)[C@@H](O)C1 [Compound 6, (3S,4R,5S,6R,7R)-1-Nonylazocane-3,4,5,6,7-pentaol] | 85 | 99 | 84 | 100 | 92 | 127 | 100 | ceramide-specific glucosyltransferase IC50 (C57BL/6, mouse) [6]: n.i.
4 | CCCCN1C[C@H](O)[C@@H](O)[C@@H](O)[C@H]1CO [NB-DGJ, N-butyldeoxygalactonojirimycin, reference compound] | – | – | – | – | – | – | – | IC50 [3]: 6 µM; remaining activity at 100 µM [3]: 9.6%
5 | O[C@H]1[C@H](O)[C@@H](O)CN2CC[C@H](O)[C@H]12 [Castano., castanospermine, reference compound] | 13.5 | – | – | – | – | – | – | –
6 | OC[C@H]1NC[C@@H](O)[C@@H](O)[C@@H]1O [DMJ, 1-deoxymannojirimycin, reference compound] | – | 77 | – | – | – | – | 75 | –
7 | CCCCN1[C@H](CO)[C@@H](O)[C@@H]1CO [Compound 24, ((2R,3s,4S)-1-Butyl-3-hydroxyazetidine-2,4-diyl)dimethanol] | 101 | 113 | 65 | 106 | 109 | > 300 | 99 | IC50 [6]: > 300 µM
8 | OC[C@H]1NC[C@H](O)[C@@H](O)[C@H]1O [DGJ, 1-deoxygalactonojirimycin, reference compound] | – | – | – | 0.05 | 23 | – | – | IC50 ([3]; read-out: β-Gal IC50, substrate at Km): 40 µM
9 | OC[C@H]1NC[C@H](O)[C@@H](O)[C@@H]1O [DNJ, 1-deoxynojirimycin, reference compound] | – | – | 34 | – | – | – | – | –
